Several values for one entry are separate records, joined by “and”; a condition that tells them apart may be missing. Identical values can stand only once. Bounds are passed on as bounds.

Series [1] has as its target T1, Aldo-keto reductase family 1 member A1 (Sus scrofa, UniProt P50578).
T1 sequence (P50578 whole entry): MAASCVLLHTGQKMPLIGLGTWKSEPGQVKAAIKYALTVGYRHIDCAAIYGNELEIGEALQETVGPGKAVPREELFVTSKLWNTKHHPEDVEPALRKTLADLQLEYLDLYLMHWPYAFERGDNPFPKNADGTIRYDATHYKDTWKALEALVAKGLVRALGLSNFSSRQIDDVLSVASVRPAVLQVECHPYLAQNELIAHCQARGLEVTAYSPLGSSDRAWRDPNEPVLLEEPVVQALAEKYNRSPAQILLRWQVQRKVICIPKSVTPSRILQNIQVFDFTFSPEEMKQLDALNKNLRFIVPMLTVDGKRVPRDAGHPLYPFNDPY
As to the kind of experiment: (§1) Selectivity ratio measured as the IC50 ratio of aldehyde/aldose reductase values.

Series [2] addresses T2, Aldo-keto reductase family 1 member B1 (Homo sapiens, UniProt P15121). Description: In vitro inhibition of human placental aldose reductase. A digest of the protocol: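 Human placental aldose reductase, partly purified (placentae homogenized in 0.1 M K phosphate pH 7.0 with 5 mM 2-mercaptoethanol, spun 33000g, peak fractions pooled). Assay in 50 mM K phosphate pH 7.1 with 0.4 M ammonium sulfate, 0.067 mM NADPH, 1.0 mM DL-glyceraldehyde; enzyme set to 4 milliunits; NADPH oxidation at 340 nm, 25 °C, 10 min. IC50 by log linear regression.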

The target in series [3] is T2, Aldo-keto reductase family 1 member B1. As to the kind of experiment: Inhibitory activity measured in vitro against human placental aldose reductase at a concentration of 10e-5 M.
Series [4] has as its target T3, Aldo-keto reductase family 1 member A1 (Sus scrofa) (UniProt P50578).
T3 sequence (whole entry): T1 sequence (P50578 whole entry)
As to the kind of experiment: Inhibitory activity measured against pig kidney aldehyde reductase using 3-pyridinecarboxaldehyde as substrate at 2e-4. Particulars: concentration not given here. Put shortly:
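Pig kidney aldehyde reductase, purified to homogeneity, was tested at 2 × 10^-4 M inhibitor in 50 mM potassium phosphate pH 7.0 with 0.1 mM NADPH and 5 mM 3-pyridinecarboxaldehyde. The reaction was started with substrate, and NADPH loss was read at 340 nm for 12 min at 25 °C. The value is percent inhibition.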

The species entered for series [5] is Rattus norvegicus. As to the kind of experiment: Percent inhibition of sorbitol accumulation in rat sciatic nerve was measured. The class given is functional. Put shortly: (§2)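 Streptozotocin 85 mg/kg i.v. at 0 h to induce diabetes in rats; compound 100 mg/kg orally at 4, 7 and 24 h; killed at 27 h. Sorbitol in sciatic nerve or lens compared with untreated diabetic rats, n = 6 per group; Student's t test.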

The target in series [6] is T4, Aldo-keto reductase family 1 member B1 (Rattus norvegicus, UniProt P07943). Description: (§3) Inhibitory activity measured against rat lens aldose reductase using 3-pyridinecarboxaldehyde as substrate.
Series [7] in a line: as §1. A digest of the protocol:
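Ratio of the pig kidney aldehyde reductase IC50 to the rat lens aldose reductase IC50. Both purified enzymes were assayed in 50 mM potassium phosphate pH 7.0 with 0.1 mM NADPH and 5 mM 3-pyridinecarboxaldehyde, started with substrate, reading NADPH loss at 340 nm for 12 min at 25 °C. IC50s came from log-linear regression.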

Series [8] in a line: Inhibitory activity measured against pig kidney aldehyde reductase using 3-pyridinecarboxaldehyde as substrate. Put shortly: (§4)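 Purified rat lens aldose reductase and homogeneous pig kidney aldehyde reductase, assayed in 50 mM K phosphate pH 7.0 with 0.1 mM NADPH and 5 mM 3-pyridinecarboxaldehyde; substrate-started, NADPH loss at 340 nm over 12 min, 25 °C. IC50 by log linear regression; selectivity = aldehyde IC50 / aldose IC50.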

A short description of series [9]: Physicochemical property was determined. The class given is ADME.
A short description of series [10]: as §3. A digest of the protocol:
as §4

For series [11], the target named is T4, Aldo-keto reductase family 1 member B1. Description: Inhibition of rat lens aldose reductase was measured.
Series [12] is described as follows: Physicochemical property was determined; b=could not be measured. Format: ADME.
The species entered for series [13] is Rattus norvegicus. As to the kind of experiment: Percent inhibition of sorbitol accumulation in rat lens was measured. Format: functional, Lens of camera-type eye. A digest of the protocol:
as §2

With `CC(/C=C1\SC(=S)N(CC(=O)O)C1=O)=C\c1ccccc1`, the half-maximal inhibitory concentration (IC50) in [1] was 1500 nM.
For `CCCOC(=O)C1=C(O)C(=O)N(Cc2ccccc2)C1`, the half-maximal inhibitory concentration (IC50) in [2] was determined as 1900 nM.
The compound `CCOC(=O)C1=C(O)C(=O)N(Cc2cccs2)C1` showed an IC50 in series [2] of 380 nM.
In the case of `CC(C)(C)OC(=O)C1=C(O)C(=O)N(Cc2ccccc2)C1`, the inhibition in [3] worked out at 27%.
Same read-out and setting: the same measure for `CCOC(=O)C1=C(O)C(=O)N(CC2CCCCC2)C1`: 64%.
On to `CCOC(=O)C1=C(O)C(=O)N(Cc2ccccc2)C1`, for which, in series [2], the IC50 is 260 nM. In series [4], this compound yielded an inhibition of 2%. In addition, the Inhibition in series [5] was 51% and 42%.
Turning to `CCOC(=O)C1=C(O)C(=O)N(CCc2ccccc2)C1`, the half-inhibitory concentration (IC50) in series [2] was 2500 nM.
On to `CCOC(=O)C1C(=O)C(=O)NC12CCOc1ccc(F)cc12` (configuration not stated), for which the midpoint of inhibition in [6], the IC50, lay at 910 nM. This compound also had an inhibition in series [4] of 11%. The Selectivity ratio in series [7] was above 200.
`CCOC(=O)C1=C(O)C(=O)N(Cc2cccc3ccccc23)C1` came in with an IC50 in [2] of 2300 nM.
The same measure, in the same setting: the same measure for `COC(=O)C1=C(O)C(=O)N(Cc2ccccc2)C1`: 2600 nM.
As for `O=C(O)Cc1nn(Cc2ccc(Br)cc2F)c(=O)c2ccccc12` [PONALRESTAT], the figures for the IC50 in series [6] and in series [1] were 28 nM and 2000 nM, respectively. In addition, the Selectivity ratio in series [8] turned out to be 71.4.
`CCOC(=O)C1=C(O)C(=O)N(C2CCCCC2)C1`: the inhibition in [3] came out at 22%.
With `CCOC(=O)C1=C(O)C(=O)N([C@@H](C)c2ccccc2)C1`, the 50% inhibitory concentration (IC50) in series [2] is 1200 nM.
Compound `CS(=O)(=O)C1CN(Cc2ccccc2)C(=O)C1=O` (configuration not stated) had a pKa in series [9] of 5.1.
With `O=C1NC(=O)C2(N1)c1ccccc1-c1ccc(F)cc12` (configuration not stated) [ALCONIL], the figures for the IC50 in series [6] and in [1] were 300 nM and 27 nM, respectively. Besides, the Selectivity ratio in series [8] came to 0.1.
In the case of `CCOC(=O)C1=C(O)C(=O)N(Cc2ccncc2)C1`, the results for the IC50 in series [2] and in series [11] were 200 nM and 110 nM, respectively. Moreover, the inhibition in series [4] was determined as 9%. For the same compound, in series [5], the Inhibition is listed as 28%. The Selectivity ratio in series [10] was above 1800.
On to `CCOC(=O)C1=C(O)C(=O)N(c2ccccc2)C1`, for which the inhibition in series [3] came out at 28%.
With `O=C1CCN(Cc2ccccc2)C1=O`, in series [12], the pKa result is reported as “Could not be measured”.
In turn, `CC(C)(C)OC(=O)C1=C(O)C(=O)N(Cc2cccs2)C1` came in with an inhibition in [3] of 9%. In addition, the Inhibition in series [13] was 36%; in [5] it was 37%.
`CC1CN(Cc2ccccc2)C(=O)C1=O` (configuration not stated) registered a pKa in series [9] of 10.6.
Compound `CCOC(=O)C1=C(O)C(=O)N(c2cccc3ccccc23)C1` had an inhibition in series [3] of 36%.
Regarding `CCOC(=O)C1=C(O)C(=O)N(Cc2ccc(Cl)cc2)C1`, inhibition in [2] was half-maximal at 310 nM (IC50).
The same measure, in the same setting: the same measure for `CCOC(=O)C1=C(O)C(=O)N(Cc2ccco2)C1`: 3300 nM.
Same read-out and setting: the same measure for `CCOC(=O)C1=C(O)C(=O)N(Cc2ccc(OC)cc2)C1`: 410 nM; for `CCOC(=O)C1=C(O)C(=O)N(Cc2ccc(Cl)c(Cl)c2)C1`: 240 nM.
On the same count and under the same terms, the value for `CCOC(=O)C1=C(O)C(=O)N(C2c3ccccc3-c3ccccc32)C1` was 300 nM; that for `CCOC(=O)C1=C(O)C(=O)N(Cc2ccc(Br)cc2)C1` was 500 nM.
Take `CCCC(CCC)C(=O)O` [VALPROATE SODIUM]: the IC50 was determined as 380000 nM in series [6] and 89000 nM in series [1]. For the same compound, the Selectivity ratio in series [8] was determined as 0.2.
In series [6], `COc1ccc2c(C(=S)N(C)CC(=O)O)cccc2c1C(F)(F)F` [TOLRESTAT] yielded a concentration for half-maximal inhibition (IC50) of 29 nM.
Turning to `CC1(S(=O)(=O)O)CC(=O)c2ccccc2C1=O` (configuration not stated) [MENADIONE SULFUROUS ACID], the IC50 turned out to be 82000 nM in series [6] and 490000 nM in series [1]. Further, in series [8], the Selectivity ratio was 6.
In [2], `CCOC(=O)C1=C(O)C(=O)N([C@H](C)c2ccccc2)C1` came in with an IC50 of 840 nM.
Take `CSC1CN(Cc2ccccc2)C(=O)C1=O` (configuration not stated): the pKa in series [9] worked out at 7.3.
The compound `CCOC(=O)C1=C(O)C(=O)N(Cc2ccccn2)C1` displayed an IC50 in series [2] of 440 nM.
The same measure, in the same setting: the value for `CCOC(=O)C1=C(O)C(=O)N(Cc2ccccc2Cl)C1` was 2300 nM.
